Test results published in ChEMBL document CHEMBL1145950, “2-arylureidobenzoic acids: selective noncompetitive antagonists for the homomeric kainate receptor subtype GluR5” (J Med Chem, 2003).

Legend:
[1] = target: T1, Glutamate receptor ionotropic, kainate 1 (Homo sapiens, UniProt P39086); assay: In vitro inhibitory activity against human ionotropic glutamate receptor ionotropic kainate 1 (GluR-5) expressed in HEK293 cells.; type: cell-based
[2] = target: Glutamate receptor 1 (Rattus norvegicus) (UniProt P19490); assay: In vitro inhibitory activity against Ionotropic glutamate receptor AMPA 1 of HEK293 cells in FLIPR assay
Glutamate receptor 1 (Rattus norvegicus), sequence (P19490 whole entry, looked up): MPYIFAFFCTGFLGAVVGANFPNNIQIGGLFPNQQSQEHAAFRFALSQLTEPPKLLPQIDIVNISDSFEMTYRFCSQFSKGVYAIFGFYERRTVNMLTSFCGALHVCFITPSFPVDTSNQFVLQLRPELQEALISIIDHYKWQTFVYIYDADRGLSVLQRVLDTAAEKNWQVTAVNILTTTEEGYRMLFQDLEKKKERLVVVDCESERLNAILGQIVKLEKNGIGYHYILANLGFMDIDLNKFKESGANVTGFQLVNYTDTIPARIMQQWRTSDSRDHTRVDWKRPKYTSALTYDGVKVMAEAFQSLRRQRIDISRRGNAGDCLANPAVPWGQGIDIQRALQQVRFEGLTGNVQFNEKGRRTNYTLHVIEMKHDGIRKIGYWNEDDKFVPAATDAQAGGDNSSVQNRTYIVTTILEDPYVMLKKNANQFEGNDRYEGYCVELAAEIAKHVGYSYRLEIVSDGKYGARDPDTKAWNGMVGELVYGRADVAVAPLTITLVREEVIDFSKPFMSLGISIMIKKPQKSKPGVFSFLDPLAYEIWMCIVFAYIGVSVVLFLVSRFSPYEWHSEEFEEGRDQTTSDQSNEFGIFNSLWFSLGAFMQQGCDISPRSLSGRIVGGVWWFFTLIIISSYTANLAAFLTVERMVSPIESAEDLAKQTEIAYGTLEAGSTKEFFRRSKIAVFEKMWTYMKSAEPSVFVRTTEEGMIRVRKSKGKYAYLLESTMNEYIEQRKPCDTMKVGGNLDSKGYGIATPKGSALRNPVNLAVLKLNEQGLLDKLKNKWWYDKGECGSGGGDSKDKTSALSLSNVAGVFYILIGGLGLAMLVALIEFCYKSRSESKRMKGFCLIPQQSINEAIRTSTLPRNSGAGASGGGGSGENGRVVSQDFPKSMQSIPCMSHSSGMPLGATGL

Mus musculus [3] = assay: ATPA induced rigidity in mice was determined after 30 minutes of administration; type: functional
How it was run: (§1)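 Female NMRI mice, 20-25 g. Test substance given intravenously, n = 8 per dose, 5 or 30 min before ATPA (30 mg/kg i.v.; 3 mg/mL in saline, pH 7). Rigidity scored every 5 min over 30 min after ATPA, as percent of rigid mice over time.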

[4] = target: Glutamate receptor ionotropic, kainate 2 (Homo sapiens, UniProt Q13002); assay: In vitro inhibitory activity against Ionotropic glutamate receptor ionotropic kainate 2 (GluR-6) of HEK293 cells in FLIPR assay; type: cell-based
Glutamate receptor ionotropic, kainate 2, sequence (Q13002 whole entry): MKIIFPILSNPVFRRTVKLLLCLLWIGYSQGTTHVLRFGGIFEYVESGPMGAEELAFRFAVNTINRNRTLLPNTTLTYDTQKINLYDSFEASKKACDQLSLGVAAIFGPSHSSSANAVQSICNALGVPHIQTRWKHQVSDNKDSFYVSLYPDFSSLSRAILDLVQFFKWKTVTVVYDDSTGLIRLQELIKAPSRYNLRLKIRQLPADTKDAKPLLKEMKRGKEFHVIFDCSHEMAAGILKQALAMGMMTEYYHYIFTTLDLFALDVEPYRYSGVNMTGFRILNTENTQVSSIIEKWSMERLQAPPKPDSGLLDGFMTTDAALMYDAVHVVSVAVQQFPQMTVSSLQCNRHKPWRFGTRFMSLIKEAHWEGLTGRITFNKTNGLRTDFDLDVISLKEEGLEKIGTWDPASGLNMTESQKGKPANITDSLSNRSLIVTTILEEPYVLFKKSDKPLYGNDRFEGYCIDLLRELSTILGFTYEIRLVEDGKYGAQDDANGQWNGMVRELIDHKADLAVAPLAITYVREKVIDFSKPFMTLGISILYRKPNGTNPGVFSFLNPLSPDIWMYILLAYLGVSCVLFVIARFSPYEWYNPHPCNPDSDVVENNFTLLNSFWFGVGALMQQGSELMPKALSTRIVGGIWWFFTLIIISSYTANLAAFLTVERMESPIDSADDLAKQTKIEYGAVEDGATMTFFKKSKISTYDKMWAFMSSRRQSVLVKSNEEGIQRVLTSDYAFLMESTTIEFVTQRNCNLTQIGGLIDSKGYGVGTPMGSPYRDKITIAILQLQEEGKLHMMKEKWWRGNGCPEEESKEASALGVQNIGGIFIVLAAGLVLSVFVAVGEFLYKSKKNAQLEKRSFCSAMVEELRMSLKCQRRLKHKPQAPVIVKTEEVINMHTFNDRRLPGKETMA
How it was run: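 Human GluR6 stably expressed in HEK293, plated 24 h before assay. Cells loaded with 2 µM Fluo-4-AM for 60 min at room temperature, washed into Na+-free Ringer, pH 7.4. Compound preincubated 1.5 min, then 0.2 µM domoate added (final). Inhibition of the FLIPR Ca2+ fluorescence rise (ex 488, em 510-570 nm) was measured; IC50 from ≥3 experiments.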

Mus musculus [5] = assay: ATPA induced rigidity in mice was determined after 5 minutes of administration; type: functional; how it was run: as §1
[6] = target: Glutamate receptor 4 (Rattus norvegicus) (UniProt P19493); assay: In vitro inhibitory activity against Ionotropic glutamate receptor AMPA 4 of HEK293 cells in FLIPR assay
Glutamate receptor 4 (Rattus norvegicus), sequence (P19493 whole entry, looked up): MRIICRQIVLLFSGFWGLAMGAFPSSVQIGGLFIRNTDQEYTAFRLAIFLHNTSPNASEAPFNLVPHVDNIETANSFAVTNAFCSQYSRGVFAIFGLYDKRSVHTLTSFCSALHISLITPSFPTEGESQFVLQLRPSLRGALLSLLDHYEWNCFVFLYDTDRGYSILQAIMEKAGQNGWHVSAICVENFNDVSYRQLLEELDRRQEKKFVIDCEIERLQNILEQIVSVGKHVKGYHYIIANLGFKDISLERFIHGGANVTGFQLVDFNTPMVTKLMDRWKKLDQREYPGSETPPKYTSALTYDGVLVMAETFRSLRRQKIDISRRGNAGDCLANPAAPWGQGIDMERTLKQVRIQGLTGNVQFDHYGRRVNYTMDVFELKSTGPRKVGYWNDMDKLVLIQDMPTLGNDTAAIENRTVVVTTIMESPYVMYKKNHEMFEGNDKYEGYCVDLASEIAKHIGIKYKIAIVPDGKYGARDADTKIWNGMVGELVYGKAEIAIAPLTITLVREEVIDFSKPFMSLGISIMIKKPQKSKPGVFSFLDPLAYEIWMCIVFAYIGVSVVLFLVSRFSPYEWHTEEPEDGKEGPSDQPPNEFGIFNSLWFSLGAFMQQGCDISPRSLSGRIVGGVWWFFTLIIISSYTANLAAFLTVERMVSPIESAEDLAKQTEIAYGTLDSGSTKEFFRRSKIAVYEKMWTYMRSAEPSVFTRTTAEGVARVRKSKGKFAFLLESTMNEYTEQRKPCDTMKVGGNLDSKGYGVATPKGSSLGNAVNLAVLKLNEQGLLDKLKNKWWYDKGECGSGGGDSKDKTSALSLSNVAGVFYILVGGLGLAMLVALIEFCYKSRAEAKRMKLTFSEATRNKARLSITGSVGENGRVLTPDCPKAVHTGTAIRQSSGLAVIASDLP

[7] = target: Glutamate receptor 2 (Rattus norvegicus) (UniProt P19491); assay: In vitro inhibitory activity against Ionotropic glutamate receptor AMPA 2 of HEK293 cells in FLIPR assay
[8] = target: T1, Glutamate receptor ionotropic, kainate 1; assay: Binding inhibition of compound against Ionotropic glutamate receptor ionotropic kainate 1 (GluR5) using [3H]ATPA as radioligand
How it was run: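 GluR5-expressing HEK293 cell membranes (washed in 50 mM Tris-HCl pH 7.1, prepared at 0-4 °C) incubated with 3 nM [3H]ATPA, 46-84 µg protein/assay, 60 min at 2 °C; test compounds at 3-30 µM. Nonspecific binding defined with 0.6 mM Glu; rapid filtration, liquid scintillation counting. At least three separate experiments.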

[9] = target: Glutamate receptor 3 (Rattus norvegicus) (UniProt P19492); assay: In vitro inhibitory activity against Ionotropic glutamate receptor AMPA 3 of HEK293 cells in FLIPR assay
Glutamate receptor 3 (Rattus norvegicus), sequence (P19492 whole entry, looked up): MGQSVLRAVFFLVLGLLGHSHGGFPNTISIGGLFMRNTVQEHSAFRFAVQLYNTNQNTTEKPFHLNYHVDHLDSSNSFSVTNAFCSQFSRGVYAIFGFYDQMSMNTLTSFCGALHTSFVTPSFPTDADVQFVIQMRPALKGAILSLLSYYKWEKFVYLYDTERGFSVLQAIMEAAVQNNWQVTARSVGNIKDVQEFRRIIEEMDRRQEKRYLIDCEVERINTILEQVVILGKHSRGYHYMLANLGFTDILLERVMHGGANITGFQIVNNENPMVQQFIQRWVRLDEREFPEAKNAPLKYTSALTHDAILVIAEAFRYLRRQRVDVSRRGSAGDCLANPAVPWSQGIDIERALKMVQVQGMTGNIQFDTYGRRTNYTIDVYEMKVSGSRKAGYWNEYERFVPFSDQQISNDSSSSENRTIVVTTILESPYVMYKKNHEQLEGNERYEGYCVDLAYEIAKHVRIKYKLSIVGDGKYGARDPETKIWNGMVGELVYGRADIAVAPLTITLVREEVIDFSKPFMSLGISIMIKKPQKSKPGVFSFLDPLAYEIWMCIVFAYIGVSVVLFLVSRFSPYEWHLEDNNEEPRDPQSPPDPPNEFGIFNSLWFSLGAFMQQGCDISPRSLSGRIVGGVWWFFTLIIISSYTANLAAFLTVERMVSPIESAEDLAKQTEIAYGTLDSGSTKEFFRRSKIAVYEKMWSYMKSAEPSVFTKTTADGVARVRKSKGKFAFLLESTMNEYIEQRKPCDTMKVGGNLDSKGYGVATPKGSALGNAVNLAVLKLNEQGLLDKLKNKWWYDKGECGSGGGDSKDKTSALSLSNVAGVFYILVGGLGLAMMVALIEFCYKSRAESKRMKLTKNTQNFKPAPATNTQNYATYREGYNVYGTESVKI

T1 sequence (P39086 whole entry): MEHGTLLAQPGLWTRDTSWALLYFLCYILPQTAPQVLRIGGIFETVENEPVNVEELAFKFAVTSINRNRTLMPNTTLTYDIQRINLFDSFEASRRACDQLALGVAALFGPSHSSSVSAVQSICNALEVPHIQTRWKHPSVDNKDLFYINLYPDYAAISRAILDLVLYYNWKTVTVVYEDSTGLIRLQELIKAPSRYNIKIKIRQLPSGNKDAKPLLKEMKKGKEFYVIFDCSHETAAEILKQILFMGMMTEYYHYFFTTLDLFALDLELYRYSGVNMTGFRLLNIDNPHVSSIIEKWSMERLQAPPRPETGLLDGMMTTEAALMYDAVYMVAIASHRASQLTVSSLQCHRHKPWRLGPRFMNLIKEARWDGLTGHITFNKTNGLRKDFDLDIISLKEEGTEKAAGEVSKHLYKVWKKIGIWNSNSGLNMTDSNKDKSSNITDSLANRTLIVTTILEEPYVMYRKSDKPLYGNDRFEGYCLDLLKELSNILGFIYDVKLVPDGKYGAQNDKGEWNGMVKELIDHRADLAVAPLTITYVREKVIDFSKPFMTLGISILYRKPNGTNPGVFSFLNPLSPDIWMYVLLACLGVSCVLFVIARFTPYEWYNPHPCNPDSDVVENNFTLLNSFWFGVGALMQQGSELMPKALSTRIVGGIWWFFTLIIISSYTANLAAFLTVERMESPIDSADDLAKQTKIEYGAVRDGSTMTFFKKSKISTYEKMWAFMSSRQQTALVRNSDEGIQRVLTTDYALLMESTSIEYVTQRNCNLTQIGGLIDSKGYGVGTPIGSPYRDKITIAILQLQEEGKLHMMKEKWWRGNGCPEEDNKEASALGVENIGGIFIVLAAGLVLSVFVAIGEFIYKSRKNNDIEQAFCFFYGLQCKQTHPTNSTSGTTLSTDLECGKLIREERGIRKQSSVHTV

Row | SMILES | IC50 [1] [µM] | further results
1 | COc1ccc(NC(=O)Nc2cc(Cl)ccc2C(=O)O)cc1 | 10 | –
2 | O=C(Nc1cc(Cl)ccc1C(=O)O)NC1CCCCC1 | > 100 | –
3 | Cc1cccc(NC(=O)Nc2cccc(C(F)(F)F)c2)c1C(=O)O | > 100 | –
4 | O=C(Nc1ccncc1)Nc1cc(Cl)ccc1C(=O)O | 88 | –
5 | Cc1ccc(NC(=O)Nc2cccc(C(F)(F)F)c2)c(C(=O)O)c1 | > 100 | –
6 | O=C(Nc1ccc2cc3ccccc3cc2c1)Nc1cc(Cl)ccc1C(=O)O | > 30 | –
7 | O=C(Nc1ccccc1I)Nc1cc(Cl)ccc1C(=O)O | 5 | –
8 | O=C(Nc1cc(Cl)ccc1C(=O)O)Nc1ccccc1C(F)(F)F | 4.5 | –
9 | O=C(Nc1cc(Cl)ccc1C(=O)O)Nc1cccc2ccccc12 | 9.4 | –
10 | Cc1cccc(C(=O)O)c1NC(=O)Nc1cccc(C(F)(F)F)c1 | > 100 | –
11 | O=C(Nc1cccc(F)c1)Nc1cc(Cl)ccc1C(=O)O | 7.6 | –
12 | O=C(Nc1ccccc1)Nc1ccccc1C(=O)O | > 100 | –
13 | O=C(Nc1cccc(C(F)(F)F)c1)Nc1cc(F)ccc1C(=O)O | 10 | –
14 | O=C(Nc1ccc2ccccc2c1)Nc1cc(Cl)ccc1C(=O)O | 1.2 | IC50 [2]: > 100 µM; ED50 (Mus musculus [3]): > 30 mg/kg; IC50 [4]: 62 µM; ED50 (Mus musculus [5]): > 30 mg/kg; IC50 [6]: > 100 µM; IC50 [8]: > 30 µM; IC50 [9]: > 100 µM
15 | O=C(Nc1cccc(C(F)(F)F)c1)Nc1cc(Br)ccc1C(=O)O | 6.1 | –
16 | O=C(Nc1ccc2c(c1)OCO2)Nc1cc(Cl)ccc1C(=O)O | 3.6 | –

The next lines start with results.

Row | IC50 [1] [µM] | SMILES | further results
17 | 3.7 | COc1cccc(NC(=O)Nc2cc(Cl)ccc2C(=O)O)c1 | –
18 | 3.1 | O=C(Nc1ccc(Cl)cc1)Nc1cc(Cl)ccc1C(=O)O | –
19 | 4.7 | O=C(Nc1ccccc1Cl)Nc1cc(Cl)ccc1C(=O)O | –
20 | 2.2 | O=C(Nc1cccc(I)c1)Nc1cc(Cl)ccc1C(=O)O | –
21 | 5 | O=C(Nc1cccc(C(F)(F)F)c1)Nc1cc(Cl)ccc1C(=O)O | –
22 | 4.8 | O=C(Nc1cccc(Br)c1)Nc1cc(Cl)ccc1C(=O)O | IC50 [2]: > 100 µM; ED50 (Mus musculus [3]; Mus musculus, 0.5 h): 24 mg/kg; IC50 [4]: 28 µM; ED50 (Mus musculus [5]; Mus musculus, 5 min): 4 mg/kg; IC50 [6]: > 100 µM; IC50 [7]: > 100 µM; IC50 [8]: > 30 µM; IC50 [9]: > 100 µM
23 | > 10 | O=C(Nc1cc(Cl)ccc1C(=O)O)Nc1ccccc1-c1ccccc1 | –
24 | 2.2 | O=C(Nc1ccc(Br)cc1)Nc1cc(Cl)ccc1C(=O)O | –
25 | 4.7 | O=C(Nc1ccc(I)cc1)Nc1cc(Cl)ccc1C(=O)O | –
26 | 4.5 | O=C(Nc1ccccc1Br)Nc1cc(Cl)ccc1C(=O)O | –
27 | 10 | O=C(Nc1ccccc1)Nc1cc(Cl)ccc1C(=O)O | –
28 | 1.6 | O=C(Nc1cc(NC(=O)c2ccccc2)c(C(=O)O)cc1C(=O)O)c1ccccc1 | –
29 | 1.2 | O=C(Nc1cc2ccccc2[nH]1)Nc1cc(Cl)ccc1C(=O)O | –
30 | 4.8 | O=C(Nc1ccc(C(F)(F)F)cc1)Nc1cc(Cl)ccc1C(=O)O | –
